We go through 6 compounds from ChEMBL document CHEMBL1132166, “Synthesis and biological evaluation of dihydrobenzofuran lignans and related compounds as potential antitumor agents that inhibit tubulin polymerization” (J Med Chem, 1999).

Test [1] deals with Tubulin alpha chain (Sus scrofa) (UniProt P02550). The following applies: Homo sapiens; 1.0 uM.
Test [2] shares this target. The following applies: Homo sapiens; 5.0 uM.
Test [3] has as its system Panel (Carcinoma cell lines). As to the kind of experiment: Average log GI50 value against a panel of human cancer cell lines. In kind it is functional. An outline of the steps: (§1)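 NCI in vitro human tumor cell line screening panel; each compound tested at a minimum of five concentrations at 10-fold dilutions, highest 100 µM, over a 48 h assay. GI50 is the molar concentration giving 50% growth inhibition. TGI and LC50 were also derived, and the average log GI50 was taken across all lines tested.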

Another test concerns BT-549. Kind of test: Cytotoxicity against BT-549 breast cancer cell line. In kind it is functional. Conditions: Homo sapiens. The method, boiled down: as §1
In a further test the test system is CCRF-CEM. As to the kind of experiment: Growth inhibitory activity determined against CCRF-CEM leukemia cell line. The following applies: Homo sapiens. In kind it is functional. The method, boiled down:
as §1

Test [4] deals with HL-60. Kind of test: Compound was evaluated for its effect on the growth of HL 60 human leukemia cells. In kind it is functional, cell-based. The method, boiled down: (§2)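 HL-60 human leukemia cells were grown for 24 h with compound. Growth was measured as the increase in cell number from time zero, and the IC50 was taken from that growth. Mitotic arrest was scored as the fraction of cells with condensed chromosomes after 24 h at 10 µM.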

A further test deals with Hs-578T. Kind of test: Growth inhibitory activity determined against HS 578 T breast cancer cell line. The following applies: Homo sapiens. The test is classed as functional. An outline of the steps:
as §1

The subject of test [5] is Panel (Carcinoma cell lines). Kind of test: The molar drug concentration required for 50% growth inhibition. The test is classed as functional. The following applies: Homo sapiens. The method, boiled down:
as §1

Another test has as its system MOLT-4. As to the kind of experiment: Growth inhibitory activity determined against MOLT-4 leukemia cell line. In kind it is functional. Conditions: Homo sapiens. An outline of the steps:
as §1

A further test concerns MDA-MB-4. As to the kind of experiment: Cytotoxicity against MDA-MB-435 breast cancer cell line. The test is classed as functional. Conditions: Homo sapiens. The method, boiled down: as §1
The next test concerns MDA-MB-231. Kind of test: Growth inhibitory activity determined against MDA-MB-231/ATCC breast cancer cell line. In kind it is functional. The following applies: Homo sapiens. An outline of the steps: as §1
The subject of the next test is MDA-N. Kind of test: Cytotoxicity against MDA-N breast cancer cell line. The test is classed as functional. The following applies: Homo sapiens. An outline of the steps:
as §1

Test [6] deals with MCF7. Kind of test: Growth inhibitory activity determined against MCF-7 breast cancer cell line. In kind it is functional. The following applies: Homo sapiens. An outline of the steps: as §1
In test [7] the test system is MCF7. As to the kind of experiment: Growth inhibitory activity determined against MCF-7/ADR-RES breast cancer cell line. In kind it is functional. The following applies: Homo sapiens. An outline of the steps: as §1
For a further test, the system named is RPMI-8226. Kind of test: Growth inhibitory activity determined against RPMI-8226 leukemia cell line. In kind it is functional. The following applies: Homo sapiens. An outline of the steps:
as §1

Another test relates to SR. As to the kind of experiment: Growth inhibitory activity determined against SR leukemia cell line. Conditions: Homo sapiens. The test is classed as functional. The method, boiled down: as §1
Test [8] concerns HL-60. As to the kind of experiment: Inhibitory activity against HL 60 cells. The test is classed as functional, cell-based. Conditions: Homo sapiens. An outline of the steps:
as §2

For test [9], the target named is T1, Tubulin (Bos taurus, UniProt Q6B856+Q862L2+Q862F3). As to the kind of experiment: (§3) Inhibitory activity against purified bovine brain tubulin. The method, boiled down: (§4)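 Tubulin assembly: drug and tubulin were preincubated in glutamate for 15 min at 30 °C, then chilled on ice. GTP was added and assembly started by a 0→30 °C jump in a recording spectrophotometer. After 20 min, mixtures were chilled to 0 °C to confirm reversibility. IC50 was taken from inhibition of the extent of assembly across a drug concentration series (n = 3, SD).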

Test [10] has as its target T1, Tubulin. The description is as §3. In kind it is functional. The method, boiled down: as §4

Sequence of Tubulin alpha chain (Sus scrofa) (P02550 whole entry, looked up): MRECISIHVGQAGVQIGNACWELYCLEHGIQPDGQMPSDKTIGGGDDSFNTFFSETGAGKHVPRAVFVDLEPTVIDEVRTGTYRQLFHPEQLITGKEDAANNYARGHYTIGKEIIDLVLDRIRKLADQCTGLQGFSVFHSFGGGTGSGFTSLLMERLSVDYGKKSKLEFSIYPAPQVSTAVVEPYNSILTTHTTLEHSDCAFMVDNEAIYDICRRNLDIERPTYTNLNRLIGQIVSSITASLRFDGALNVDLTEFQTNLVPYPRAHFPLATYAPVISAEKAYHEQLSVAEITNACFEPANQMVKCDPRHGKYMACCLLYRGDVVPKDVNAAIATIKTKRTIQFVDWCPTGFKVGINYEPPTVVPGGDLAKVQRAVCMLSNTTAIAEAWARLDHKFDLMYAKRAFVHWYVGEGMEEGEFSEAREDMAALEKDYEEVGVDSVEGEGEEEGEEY

For `COc1ccc(/C=C\c2cc(OC)c(OC)c(OC)c2)cc1O`, the inhibition (usually the change of the read-out against control, counted positive when it falls) in test [1] amounted to 88%; in test [2], 100%.
In the case of `OCCCc1cc(O)c2c(c1)[C@@H](CO)[C@H](c1ccc(O)c(O)c1)O2`, in test [3], the “log GI50” value was -4.01.
For the compound `COC(=O)/C=C/c1cc(O)c2c(c1)[C@@H](C(=O)OC)[C@H](c1ccc(O)c(O)c1)O2`, the GI50 (as a rule, the concentration at which growth is held to half of that of the control) was less than 10 nM in the test on BT-549; 33 nM in the test with CCRF-CEM; 45 nM with Hs-578T; 288 nM in test [3]; 0.3 µM in [5]; 81 nM in the test on MOLT-4. Also, the GI50 in the test with MDA-MB-4 was less than 10 nM; with MDA-MB-231 it was 50 nM; with MDA-N, less than 10 nM; in the test on MCF7 [6] it was 29 nM; in the test on MCF7 [7], 54 nM; with RPMI-8226, 55 nM. Besides, in the test on SR, the GI50 is 69 nM. For the same compound, in the test with HL-60 [4], the IC50 (commonly the point on the concentration scale where inhibition reaches its midpoint) is 200 nM.
Turning to `COC(=O)CCc1cc(O)c2c(c1)[C@@H](C(=O)OC)[C@H](c1ccc(O)c(O)c1)O2`, the “log GI50” value in [3] was -4.97.
For `COC(=O)/C=C/c1cc(OC)c2c(c1)[C@@H](C(=O)OC)[C@H](c1ccc(OC)c(OC)c1)O2`, the IC50 in the test with HL-60 [8] was 80 nM; at Tubulin [9], greater than 40 µM; on Tubulin [10] it was greater than 40 µM. In [5], this compound came in with a GI50 of 5.1 µM.
Turning to `COC(=O)/C=C/c1cc(OC)c2c(c1)[C@@H](C(=O)OC)[C@H](c1ccc(O)c(OC)c1)O2`, it took 3.3 µM to inhibit growth in [5] by half (GI50). This compound also had an IC50 against Tubulin [10] greater than 40 µM.
